Assay results: ChEMBL document CHEMBL2086245, “Micelles catalyzed chemo- and regio-selective one pot and one step synthesis of 2,3,5,6-tetrakis(alkyl and arylsulfanyl)-1,4-benzoquinones and 2,5-diaminosubstituted-1,4-benzoquinones "In-Water" and their biological evaluation as antibacterial and antifungal agents” (Eur J Med Chem, 2012)
Values after ≈ are worked out from the molar mass of the structure shown.

What was measured:
Type in all cases: functional
Staphylococcus aureus = assay: Antibacterial activity against Staphylococcus aureus ATCC 25923 after 24 hrs by broth microdilution method
In short: (§1)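 NCCLS broth microdilution in Mueller-Hinton broth, 96-well plates. Initial inoculum 1-5 × 10^3 cells/mL. Incubated in a moist chamber at 35 °C for 24 h, then absorbance read at 492 nm. MIC taken as the concentration giving 90% growth inhibition relative to the growth control.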

Klebsiella pneumoniae = assay: Antibacterial activity against Klebsiella pneumoniae ATCC 27736 after 24 hrs by broth microdilution method; in short: as §1
Pseudomonas aeruginosa = assay: Antibacterial activity against Pseudomonas aeruginosa ATCC BAA-427 after 24 hrs by broth microdilution method; in short: as §1
Escherichia coli = assay: Antibacterial activity against Escherichia coli ATCC 9637 after 24 hrs by broth microdilution method; in short: as §1
Aspergillus fumigatus = assay: Antifungal activity against Aspergillus fumigatus after 72 hrs by broth microdilution method
In short: (§2)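 NCCLS broth microdilution in MOPS-buffered RPMI 1640, 96-well plates. Inoculum 1-5 × 10^3 cells/mL, moist chamber, 35 °C. Absorbance at 492 nm read at 48 h (C. albicans, C. parapsilosis), 72 h (C. neoformans, S. schenckii, A. fumigatus) or 96 h (T. mentagrophytes). MIC defined as 90% growth inhibition versus growth control.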

Candida albicans = assay: Antifungal activity against Candida albicans after 48 hrs by broth microdilution method; in short: as §2
Sporothrix schenckii = assay: Antifungal activity against Sporothrix schenckii after 72 hrs by broth microdilution method; in short: as §2
Candida parapsilosis = assay: Antifungal activity against Candida parapsilosis ATCC 22019 after 48 hrs by broth microdilution method; details: Lodderomyces parapsilosis, ATCC 22019, 48 h; in short: as §2
Cryptococcus neoformans = assay: Antifungal activity against Cryptococcus neoformans after 72 hrs by broth microdilution method; in short: as §2
[1] = test system: Trichophyton mentagrophytes; assay: Antifungal activity against Trichophyton mentagrophytes after 96 hrs by broth microdilution method; in short: as §2

| Molecule | MIC (Staphylococcus aureus; ATCC 25923, 24 h) [µg/mL] | MIC (Klebsiella pneumoniae; ATCC 27736, 24 h) [µg/mL] | MIC (Pseudomonas aeruginosa; ATCC BAA-427, 24 h) [µg/mL] | MIC (Escherichia coli; ATCC 9637, 24 h) [µg/mL] | MIC (Aspergillus fumigatus) [µg/mL] | MIC (Candida albicans) [µg/mL] | MIC (Sporothrix schenckii) [µg/mL] | MIC (Candida parapsilosis) [µg/mL] | MIC (Cryptococcus neoformans) [µg/mL] | MIC [1] [µg/mL] | MIC (Staphylococcus aureus) [µg/mL] | MIC (Klebsiella pneumoniae) [µg/mL] | MIC (Pseudomonas aeruginosa) [µg/mL] | MIC (Escherichia coli) [µg/mL] |
| --- | --- | --- | --- | --- | --- | --- | --- | --- | --- | --- | --- | --- | --- | --- |
| CC1(C)S[C@@H]2[C@H](NC(=O)[C@H](N)c3ccccc3)C(=O)N2[C@H]1C(=O)O [AMPICILLIN] | 12.5 (≈ 35.8 µM) | > 50 | > 50 | 12.5 (≈ 35.8 µM) | – | – | – | – | – | – | – | – | – | – |
| Cc1ccc(SC2=C(O)C(=O)C(Sc3ccc(C)cc3)=C(Sc3ccc(C)cc3)C2=O)cc1 | > 50 | > 50 | > 50 | > 50 | > 50 | 12.5 (≈ 25.5 µM) | > 50 | 25 (≈ 51 µM) | 25 (≈ 51 µM) | 50 (≈ 102 µM) | – | – | – | – |
| O=C1C(Cl)=C(N2CCCC2)C(=O)C(Cl)=C1N1CCCC1 | > 50 | > 50 | > 50 | > 50 | > 50 | 25 (≈ 79.3 µM) | > 50 | 50 (≈ 159 µM) | 25 (≈ 79.3 µM) | 50 (≈ 159 µM) | – | – | – | – |
| O=C1C(Cl)=C(Sc2ccccc2)C(=O)C(Cl)=C1Sc1ccccc1 | 50 (≈ 127 µM) | > 50 | > 50 | > 50 | > 50 | 25 (≈ 63.6 µM) | 50 (≈ 127 µM) | 25 (≈ 63.6 µM) | 25 (≈ 63.6 µM) | 50 (≈ 127 µM) | – | – | – | – |
| GENTAMICIN | – | – | – | – | – | – | – | – | – | – | 1.56 | 1.56 | 0.39 | 1.56 |
| Cc1ccc(SC2=C(Cl)C(=O)C(Sc3ccc(C)cc3)=C(Cl)C2=O)cc1 | 50 (≈ 119 µM) | > 50 | > 50 | > 50 | > 50 | 25 (≈ 59.3 µM) | 50 (≈ 119 µM) | 25 (≈ 59.3 µM) | 25 (≈ 59.3 µM) | 50 (≈ 119 µM) | – | – | – | – |
| O=C1C(O)=C(Sc2ccccc2)C(=O)C(Sc2ccccc2)=C1Sc1ccccc1 | > 50 | > 50 | > 50 | > 50 | > 50 | 12.5 (≈ 27.9 µM) | 50 (≈ 111 µM) | 12.5 (≈ 27.9 µM) | 12.5 (≈ 27.9 µM) | 50 (≈ 111 µM) | – | – | – | – |
| O=C1C(O)=C(Sc2cccc3ccccc23)C(=O)C(Sc2cccc3ccccc23)=C1Sc1cccc2ccccc12 | > 50 | > 50 | > 50 | > 50 | > 50 | 25 (≈ 41.8 µM) | > 50 | 25 (≈ 41.8 µM) | 25 (≈ 41.8 µM) | 50 (≈ 83.5 µM) | – | – | – | – |
| Clc1ccccc1C(c1ccccc1)(c1ccccc1)n1ccnc1 [CLOTRIMAZOLE] | – | – | – | – | 8 (≈ 23.2 µM) | 0.25 (≈ 0.725 µM) | 4 (≈ 11.6 µM) | 1 (≈ 2.9 µM) | 0.25 (≈ 0.725 µM) | 2 (≈ 5.8 µM) | – | – | – | – |
| OC(Cn1cncn1)(Cn1cncn1)c1ccc(F)cc1F [FLUCONAZOLE] | – | – | – | – | > 32 | 1 (≈ 3.27 µM) | 4 (≈ 13.1 µM) | 0.5 (≈ 1.63 µM) | 2 (≈ 6.53 µM) | 16 (≈ 52.2 µM) | – | – | – | – |
| O=C1C(Cl)=C(N2CCCCC2)C(=O)C(Cl)=C1N1CCCCC1 | > 50 | > 50 | > 50 | > 50 | > 50 | 25 (≈ 72.8 µM) | 25 (≈ 72.8 µM) | 25 (≈ 72.8 µM) | 25 (≈ 72.8 µM) | 12.5 (≈ 36.4 µM) | – | – | – | – |
